Assays:
[1] = biological target: T1, ATP-citrate synthase (Mus musculus) (UniProt Q91V92); experiment: In Vitro evaluation for the CF1 liver enzyme activity on ATP-dependent citrate exchange at concentration 50 uM
T1 sequence (whole entry): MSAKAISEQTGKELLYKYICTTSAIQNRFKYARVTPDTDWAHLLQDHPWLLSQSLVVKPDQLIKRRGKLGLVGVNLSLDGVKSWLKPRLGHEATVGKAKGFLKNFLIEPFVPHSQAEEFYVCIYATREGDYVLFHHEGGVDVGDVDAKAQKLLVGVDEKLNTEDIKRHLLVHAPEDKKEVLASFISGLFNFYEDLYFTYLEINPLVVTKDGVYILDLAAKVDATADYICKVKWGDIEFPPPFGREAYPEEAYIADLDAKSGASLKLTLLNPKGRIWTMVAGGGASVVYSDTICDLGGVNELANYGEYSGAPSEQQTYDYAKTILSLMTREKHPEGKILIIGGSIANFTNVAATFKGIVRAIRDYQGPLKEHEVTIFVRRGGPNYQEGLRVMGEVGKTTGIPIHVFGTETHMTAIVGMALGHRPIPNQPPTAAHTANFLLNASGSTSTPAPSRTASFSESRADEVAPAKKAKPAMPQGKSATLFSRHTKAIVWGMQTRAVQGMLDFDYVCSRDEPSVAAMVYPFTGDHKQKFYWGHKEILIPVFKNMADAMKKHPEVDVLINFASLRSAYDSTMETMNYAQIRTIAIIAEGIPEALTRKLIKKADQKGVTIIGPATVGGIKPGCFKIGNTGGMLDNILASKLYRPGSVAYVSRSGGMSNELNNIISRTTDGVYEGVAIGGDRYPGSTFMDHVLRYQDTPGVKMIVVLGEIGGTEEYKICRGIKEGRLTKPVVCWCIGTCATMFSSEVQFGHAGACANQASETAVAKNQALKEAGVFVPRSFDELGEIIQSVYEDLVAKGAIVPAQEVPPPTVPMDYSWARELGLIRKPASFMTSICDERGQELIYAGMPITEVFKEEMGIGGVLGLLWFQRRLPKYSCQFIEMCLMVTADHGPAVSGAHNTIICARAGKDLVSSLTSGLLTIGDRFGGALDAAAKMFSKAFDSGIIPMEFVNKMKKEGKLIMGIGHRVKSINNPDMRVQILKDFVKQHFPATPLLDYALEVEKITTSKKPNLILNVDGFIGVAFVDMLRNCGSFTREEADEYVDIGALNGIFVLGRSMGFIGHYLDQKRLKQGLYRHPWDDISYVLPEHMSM
How it was run: (§1)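 Liver was taken from CF1 male mice and made into 10% homogenates, which were incubated with test compound at 50, 100 or 200 µM. Each enzyme was assayed by its literature method, and protein was measured by Lowry. N = 6. Activity is expressed as % of untreated control ± SD.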

[2] = biological target: T1, ATP-citrate synthase (Mus musculus); experiment: In Vivo effect for the hypolipidemic activity on ATP-Citrate Lyase in CF1 mice after 16 days of oral administration at a dose of 10 mg/kg; assay type: organism-based; parameters: dose 10 mg/kg
How it was run: (§2)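 CF1 male mice are dosed orally at 10–60 mg/kg per day for 16 days, with 1% CMC as the control vehicle. Liver is homogenized at 10% in 0.25 M sucrose + 0.001 M EDTA, pH 7.2. Enzymes are assayed by literature methods, with Lowry protein. Activity is given as % of control (X ± SD, N = 6), with p from Student's t test.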

Mus musculus [3] = experiment: Compound was evaluated for the hypolipidemic activity in CF1 male mice at a dose of 10 mg/kg orally for Serum cholesterol at 16th day; assay type: functional; conditions: route oral
How it was run: (§3)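 CF1 male mice received the agent orally in 1% CMC at 10–60 mg/kg per day. Tail-vein blood was taken on days 9 and 16. Serum cholesterol was measured by modified Liebermann–Burchard on duplicate 25-µL samples, and serum triglyceride on day 16 in duplicate 50-µL samples. Values are % of vehicle control, mean ± SD, N = 6; Student's t test.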

Mus musculus [4] = experiment: Compound was evaluated for the hypolipidemic activity in CF1 male mice at a dose of 10 mg/kg orally for Serum triglyceride at 16th day; assay type: functional; conditions: route oral; how it was run: as §3
[5] = biological target: Acetyl-coenzyme A synthetase, cytoplasmic (Mus musculus) (UniProt Q9QXG4); experiment: In Vivo effect for the hypolipidemic activity on Acetyl-coenzyme A synthetase in CF1 mice after 16 days of oral administration at a dose of 60 mg/kg; assay type: functional, organism-based; parameters: dose 60 mg/kg; how it was run: as §2
[6] = biological target: T2, Sterol O-acyltransferase 1 (Mus musculus) (UniProt Q61263); experiment: In Vitro evaluation for the CF1 liver enzyme activity on Acyl cholesterol acyltransferase at concentration 200 uM; assay type: functional, tissue-based; how it was run: as §1
T2 sequence (whole entry): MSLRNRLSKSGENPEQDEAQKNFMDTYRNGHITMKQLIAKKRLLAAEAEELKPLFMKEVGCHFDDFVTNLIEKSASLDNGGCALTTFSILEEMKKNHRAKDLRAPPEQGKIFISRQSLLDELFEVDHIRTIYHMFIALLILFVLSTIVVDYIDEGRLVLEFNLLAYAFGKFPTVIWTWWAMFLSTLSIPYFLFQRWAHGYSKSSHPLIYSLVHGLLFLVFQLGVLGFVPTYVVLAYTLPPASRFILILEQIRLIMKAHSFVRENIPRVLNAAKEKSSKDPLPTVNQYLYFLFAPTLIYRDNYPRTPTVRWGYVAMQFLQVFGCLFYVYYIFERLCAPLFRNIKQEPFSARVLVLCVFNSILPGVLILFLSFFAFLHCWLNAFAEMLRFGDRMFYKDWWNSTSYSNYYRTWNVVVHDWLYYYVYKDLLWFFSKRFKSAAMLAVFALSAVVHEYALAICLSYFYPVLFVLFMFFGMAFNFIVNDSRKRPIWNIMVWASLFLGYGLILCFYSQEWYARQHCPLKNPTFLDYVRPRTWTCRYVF

Rattus norvegicus [7] = experiment: Compound was evaluated for the hypolipidemic activity at 20 mg/kg per day orally for 14 days on neutral lipids content in rat small intestine.; assay type: functional; conditions: route oral
How it was run: (§4)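 Male Sprague–Dawley rats were dosed orally for 14 days. Liver, small intestine and a 24-h fecal collection were lipid-extracted. Extracts were assayed for cholesterol (modified Liebermann–Burchard), triglyceride (enzymatic kit), neutral lipids, phospholipids and protein. Values are % of 1% CMC vehicle control, mean ± SD, N = 6.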

Rattus norvegicus [8] = experiment: Compound was evaluated for the hypolipidemic activity at 20 mg/kg per day orally for 14 days on protein content in rat liver; assay type: functional; conditions: route oral; how it was run: as §4
Rattus norvegicus [9] = experiment: Compound was evaluated for the hypolipidemic activity at 20 mg/kg per day orally for 14 days on cholesterol content in rat feces.; assay type: functional; conditions: route oral; how it was run: as §4
Rattus norvegicus [10] = experiment: Compound was evaluated for the hypolipidemic activity at 20 mg/kg per day orally for 14 days on lipid content in rat feces.; assay type: functional; conditions: route oral; how it was run: as §4
Rattus norvegicus [11] = experiment: Compound was evaluated for the hypolipidemic activity at 20 mg/kg per day orally for 14 days on neutral lipid content in rat liver; assay type: functional; conditions: route oral; how it was run: as §4
Rattus norvegicus [12] = experiment: Compound was evaluated for the hypolipidemic activity at 20 mg/kg per day orally for 14 days on triglycerides content in rat feces.; assay type: functional; conditions: route oral; how it was run: as §4
Mus musculus [13] = experiment: In Vivo effect for the hypolipidemic activity on phosphatidate phosphohydrolase in CF1 mice after 16 days administered orally at a dose of 10 mg/kg; assay type: organism-based; parameters: dose 10 mg/kg; how it was run: as §2

Acetyl-coenzyme A synthetase, cytoplasmic (Mus musculus), sequence (Q9QXG4 whole entry): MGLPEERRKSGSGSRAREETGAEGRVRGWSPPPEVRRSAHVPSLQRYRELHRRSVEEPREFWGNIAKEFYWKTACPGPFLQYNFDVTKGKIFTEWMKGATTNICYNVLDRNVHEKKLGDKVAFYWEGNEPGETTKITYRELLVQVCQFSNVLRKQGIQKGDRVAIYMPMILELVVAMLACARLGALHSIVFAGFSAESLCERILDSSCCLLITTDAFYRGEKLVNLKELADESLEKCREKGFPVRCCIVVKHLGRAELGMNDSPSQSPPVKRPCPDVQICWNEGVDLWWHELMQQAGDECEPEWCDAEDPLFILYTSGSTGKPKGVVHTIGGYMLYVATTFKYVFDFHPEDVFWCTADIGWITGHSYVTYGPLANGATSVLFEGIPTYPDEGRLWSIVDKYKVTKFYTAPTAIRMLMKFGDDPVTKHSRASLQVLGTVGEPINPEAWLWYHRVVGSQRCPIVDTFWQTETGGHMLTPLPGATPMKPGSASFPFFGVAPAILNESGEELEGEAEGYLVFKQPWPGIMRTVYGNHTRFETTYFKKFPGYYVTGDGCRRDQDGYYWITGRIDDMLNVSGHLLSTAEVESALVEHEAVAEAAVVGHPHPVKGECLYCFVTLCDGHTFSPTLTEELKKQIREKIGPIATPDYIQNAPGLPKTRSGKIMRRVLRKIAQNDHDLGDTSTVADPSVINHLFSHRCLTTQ

## COc1ccc(C2C(=O)c3ccccc3C2=O)cc1 [ANISINDIONE]
[1]
  Control: 72%
[2]
  Control: 70%
Mus musculus [3]
  Control: 63%
Mus musculus [4]
  Control: 64%
[5]
  Control: 99%
[6]
  Control: 60%
Rattus norvegicus [7]
  Control: 95%
Rattus norvegicus [8]
  Control: 100%
Rattus norvegicus [9]
  Control: 187%
Rattus norvegicus [10]
  Control: 103%
Rattus norvegicus [11]
  Control: 84%
Rattus norvegicus [12]
  Control: 118%
Mus musculus [13]
  Control: 53%

From ChEMBL document CHEMBL1123129, “Hypolipidemic activity of indan-1,3-dione derivatives in rodents” (J Med Chem, 1985)
